Test results published in article PMC3401279 (ACS Chemical Biology, 2012).
“Also recorded” adds a separate entry of the source.

Legend:
TAAR4 = settings: cited from earlier work
rodents = settings: carnivore odor; cited from earlier work
TAAR5 = settings: cited from earlier work
[1] = system: mTAAR7f-SS (mTAAR7f Y132S, C133S); assay: cellular reporter gene assay, mutant mTAAR7f-SS; assay type: cell-based, mouse; settings: mutant versus mTAAR7f, increase
[2] = system: mTAAR7e-YC (mTAAR7e S132Y, S133C); assay: cellular reporter gene assay, mutant mTAAR7e-YC; assay type: cell-based, mouse; settings: mutant versus mTAAR7e; for decreased affinity of mTAAR7e-YC: decrease
mTAAR7e = target: T1, mTAAR7e (Mus musculus, UniProt Q5QD09); assay: cAMP-dependent CRE-SEAP reporter gene assay in transfected HEK293 cells, mTAAR7e; assay type: cell-based; settings: ligand 10 μM
T1 sequence (Q5QD09 1-358): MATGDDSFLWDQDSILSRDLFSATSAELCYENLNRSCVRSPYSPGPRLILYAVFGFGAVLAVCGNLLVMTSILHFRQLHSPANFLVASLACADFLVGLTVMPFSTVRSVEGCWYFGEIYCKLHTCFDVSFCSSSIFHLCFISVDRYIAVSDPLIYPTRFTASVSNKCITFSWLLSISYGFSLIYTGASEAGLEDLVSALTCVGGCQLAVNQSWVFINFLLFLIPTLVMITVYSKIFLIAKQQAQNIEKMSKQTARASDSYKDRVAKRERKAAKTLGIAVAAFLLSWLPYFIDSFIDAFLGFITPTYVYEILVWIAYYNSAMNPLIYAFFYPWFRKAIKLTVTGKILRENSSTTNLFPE
Procedure, shortened: (§1)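 HEK293 cells were co-transfected with a TAAR plasmid and a cAMP-dependent secreted alkaline phosphatase reporter (CRE-SEAP). Receptors were expressed both unmodified and as fusions with an N-terminal bovine rhodopsin sequence (Rho tag) that aids surface expression. Transfected cells were incubated with test compound at 10 μM. Secreted phosphatase activity was quantified with a fluorescent substrate as the activation read-out. Triplicates ± s.d.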

rTAAR7h = target: T2, rTAAR7h (Rattus norvegicus, UniProt Q923Y4); assay: cAMP-dependent CRE-SEAP reporter gene assay in transfected HEK293 cells, rTAAR7h; assay type: cell-based; settings: ligand 10 μM
T2 sequence (Q923Y4 1-358): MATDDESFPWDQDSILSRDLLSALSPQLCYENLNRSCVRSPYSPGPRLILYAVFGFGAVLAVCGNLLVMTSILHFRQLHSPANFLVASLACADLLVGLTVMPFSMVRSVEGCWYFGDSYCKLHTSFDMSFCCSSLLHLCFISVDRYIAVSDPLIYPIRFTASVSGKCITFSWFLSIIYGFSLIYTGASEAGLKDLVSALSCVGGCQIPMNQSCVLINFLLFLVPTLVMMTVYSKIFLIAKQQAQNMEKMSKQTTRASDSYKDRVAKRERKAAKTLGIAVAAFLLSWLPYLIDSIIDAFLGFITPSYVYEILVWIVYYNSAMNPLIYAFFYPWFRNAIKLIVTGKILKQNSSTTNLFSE
Procedure, shortened: as §1

mTAAR7f = target: T3, mTAAR7f (Mus musculus, UniProt Q5QD08); assay: cAMP-dependent CRE-SEAP reporter gene assay in transfected HEK293 cells, mTAAR7f; assay type: cell-based; settings: ligand 10 μM
T3 sequence (Q5QD08 1-358): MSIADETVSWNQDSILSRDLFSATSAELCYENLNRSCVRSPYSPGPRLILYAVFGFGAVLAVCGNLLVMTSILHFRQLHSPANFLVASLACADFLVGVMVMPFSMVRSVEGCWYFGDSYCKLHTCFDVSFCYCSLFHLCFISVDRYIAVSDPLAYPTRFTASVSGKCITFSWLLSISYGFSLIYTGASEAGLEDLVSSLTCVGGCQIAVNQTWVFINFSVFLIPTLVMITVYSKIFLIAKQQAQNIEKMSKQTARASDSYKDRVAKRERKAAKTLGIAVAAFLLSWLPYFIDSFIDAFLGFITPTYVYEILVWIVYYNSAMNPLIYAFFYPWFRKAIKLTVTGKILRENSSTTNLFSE
Procedure, shortened: as §1

rTAAR7b = target: T4, rTAAR7b (Rattus norvegicus, UniProt Q923X8); assay: cAMP-dependent CRE-SEAP reporter gene assay in transfected HEK293 cells, rTAAR7b; assay type: cell-based; settings: ligand 10 μM
T4 sequence (Q923X8 1-358): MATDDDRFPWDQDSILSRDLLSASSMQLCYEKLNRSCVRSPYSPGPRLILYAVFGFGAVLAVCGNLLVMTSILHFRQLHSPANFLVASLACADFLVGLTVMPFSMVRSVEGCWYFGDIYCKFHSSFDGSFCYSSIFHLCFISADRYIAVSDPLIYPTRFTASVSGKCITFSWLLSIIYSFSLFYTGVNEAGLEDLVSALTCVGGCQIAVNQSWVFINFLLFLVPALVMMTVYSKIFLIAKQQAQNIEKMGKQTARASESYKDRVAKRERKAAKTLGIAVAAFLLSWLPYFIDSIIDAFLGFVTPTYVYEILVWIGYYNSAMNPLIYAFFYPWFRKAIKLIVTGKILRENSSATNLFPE
Procedure, shortened: as §1

mTAAR7b = target: T5, mTAAR7b (Mus musculus, UniProt Q5QD11); assay: cAMP-dependent CRE-SEAP reporter gene assay in transfected HEK293 cells, mTAAR7b; assay type: cell-based; settings: ligand 10 μM
T5 sequence (Q5QD11 1-358): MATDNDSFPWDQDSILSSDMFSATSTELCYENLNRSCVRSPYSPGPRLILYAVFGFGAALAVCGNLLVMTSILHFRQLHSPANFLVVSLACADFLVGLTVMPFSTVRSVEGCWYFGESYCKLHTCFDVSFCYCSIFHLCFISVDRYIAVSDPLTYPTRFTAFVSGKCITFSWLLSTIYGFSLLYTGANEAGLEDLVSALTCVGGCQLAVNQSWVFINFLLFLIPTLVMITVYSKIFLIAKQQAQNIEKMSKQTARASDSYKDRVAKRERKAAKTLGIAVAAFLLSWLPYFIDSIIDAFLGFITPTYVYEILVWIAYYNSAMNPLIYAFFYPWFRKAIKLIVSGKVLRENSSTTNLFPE
Procedure, shortened: as §1

rTAAR7d = target: T6, rTAAR7d (Rattus norvegicus, UniProt Q923X5); assay: cAMP-dependent CRE-SEAP reporter gene assay in transfected HEK293 cells, rTAAR7d; assay type: cell-based; settings: ligand 10 μM
T6 sequence (Q923X5 1-358): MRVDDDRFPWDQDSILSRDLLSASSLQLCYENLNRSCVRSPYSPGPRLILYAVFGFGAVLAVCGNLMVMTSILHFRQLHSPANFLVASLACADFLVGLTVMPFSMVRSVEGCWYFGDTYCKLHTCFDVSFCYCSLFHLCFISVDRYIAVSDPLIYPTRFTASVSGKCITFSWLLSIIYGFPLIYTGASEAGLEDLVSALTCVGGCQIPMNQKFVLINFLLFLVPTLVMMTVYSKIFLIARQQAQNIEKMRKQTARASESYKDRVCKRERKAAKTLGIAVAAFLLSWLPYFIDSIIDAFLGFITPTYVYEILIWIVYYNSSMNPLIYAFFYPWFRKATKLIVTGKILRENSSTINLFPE
Procedure, shortened: as §1

Question: Which TAAR4 agonist (TAAR4) does the source give for NCCc1ccccc1 [ligand 3, 2-phenylethylamine] here?
Answer: The TAAR4 agonist was “agonist”.

Question: What about the “behavioral effect of odor on rodents” value (rodents) of the same molecule?
Answer: Its value is “repels rodents”.

Question: With CN(C)C [ligand 4, trimethylamine] as the molecule, how does the TAAR5 agonist (TAAR5) read?
Answer: The TAAR5 agonist was “agonist”.

Question: For CN(C)CCc1ccccc1 [ligand 6, N,N-dimethyl-2-phenylethylamine], which “increases in affinity of mTAAR7f-SS” value [1] is on record?
Answer: Its value is > 1,000 fold.

Question: And the “decreased affinity of mTAAR7e-YC” value [2]?
Answer: Its value is > 1,000 fold.

Question: And the “activation of mTAAR7e (reporter response)” value (mTAAR7e)?
Answer: Its value is “respond; also recorded: activated”.

Question: And the “activation of rTAAR7h (reporter response)” value (rTAAR7h)?
Answer: Its value is “respond; also recorded: activated”.

Question: Which results are given for COc1ccc2[nH]cc(CCN(C)C)c2c1 [ligand 7, 5-methoxy-N,N-dimethyltryptamine]?
Answer: increases in affinity of mTAAR7f-SS [1]: > 1,000 fold; decreased affinity of mTAAR7e-YC [2]: > 1,000 fold

Question: With CN(C)C1CCCCC1 [ligand 10, N,N-dimethylcyclohexylamine] as the molecule, how does the “enhanced affinity of mTAAR7e-YC” value ([2]; increase) read?
Answer: The value was > 1,000 fold.

Question: What about the “activation of mTAAR7f (reporter response)” value (mTAAR7f) of the same molecule?
Answer: Its value is “respond; also recorded: activated”.

Question: What about the “activation of rTAAR7b (reporter response)” value (rTAAR7b) of the same molecule?
Answer: The value was “respond; also recorded: activated”.

Question: What about the “activation of mTAAR7b (reporter response)” value (mTAAR7b) of the same molecule?
Answer: Its value is “respond; also recorded: activated”.

Question: What about the “activation of rTAAR7d (reporter response)” value (rTAAR7d) of the same molecule?
Answer: The value was “respond; also recorded: activated”.
